Statin myotox sup: suppressors of simvastatin-induced myotoxicity in C2C12 myotubes; ATP luminescence, 48 h; scaled: DMSO 0, geranylgeraniol control 100; rescue of ATP level, % at 7.49 µM; 0.78% of 330,000 active;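 active = mean ATP rescue above about 67%, or every replicate alone reaching that limit, limit read from the data, passing the limit was not always enough; inconclusive = no clear call, values can overlap the other calls; inactive = mean under the limit and some replicate under it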;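 also: myotubes were challenged with 10 µM simvastatin during compound exposure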
Cneo AK release: causes C. neoformans cell lysis; adenylate kinase release luminescence, 4 h; normalised: neutral wells 0, clomiphene wells 100; lysis activity, % at 15 µM; 0.2% of 360,000 active;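 active = mean lysis activity across replicates of at least 80%, whatever share of replicates individually reach that level; inactive = mean lysis activity below 80%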
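read-out = cell lysis signal | test system = log-phase Cryptococcus neoformans yeast cells | input = cells at 5 × 10^6 per mL | medium = fresh YPD growth medium | signal = luminescent adenylate kinase detection reagent | timing = 4 h at 37 °C static, read 1 h later | dosing = single dose | controls = Clomiphene as positive lysis control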
XiGFP reactiv: activators of X-chromosome reactivation in mouse fibroblasts; XiGFP mouse fibroblasts, % GFP-positive cells imaging, 3 d; cells co-treated with 5-aza-dC sensitizer; scaled so ellipticine positive control = 100%; activation, % at 7.58 µM; 0.055% of 360,000 active;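 active = mean normalized replicate activation at least 10% and every replicate at or above 10%; inconclusive = only one of the two criteria met; inactive = mean below 10% and not all replicates reach 10%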;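 also: 0% = median of on-plate neutral control wells and 100% = ellipticine 6 µM median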
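material = 68-5-11 XiGFP fibroblast line | medium = DMEM plus 5-aza-dC sensitizer | schedule = 3 days compound exposure | benchmarks = positive control ellipticine, 6 µM final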
DENV2 CPE: DENV2-induced cell death inhibition. DENV2-infected cells, cytopathic effect rescue, plate reader. CPE inhibition, % at 9.99 µM. 1.7% of 350,000 active; in the data active = CPE inhibition above about 20%, passing the limit was not always enough; inconclusive = no clear call, values can overlap the other calls; tested in BHK-21 cells;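 also: 0% = median of neutral control wells and 100% = median of positive control wells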
Numbers without * were called inactive; ? = inconclusive; / = no result shown; ! = a repeat was not active. An excerpt weighted towards active compounds, which were near 2.1% of everything screened.

SMILES	Statin myotox sup	Cneo AK release	XiGFP reactiv	DENV2 CPE
COc1ccc(NC(=O)Nc2ccc3c(c2)C(=O)N([C@H](C)CO)C[C@H](C)[C@H](CN(C)C(=O)NC2CCCCC2)OCCCC[C@H](C)O3)cc1	/	54.7	-0.6	-11.9
Cc1cc(C)n(CC(=O)N2c3ccccc3Sc3ccccc32)n1	119.2*	-0.9	/	/
CCN1C(=O)N[C@H]2C[C@@H](c3ccccc3)[C@@H](C)[C@@H](C(=O)N3CCCC3)C[C@H]21	/	/	-0.1	-5.5
C[C@H](CO)N1C[C@H](C)[C@@H](CN(C)CC2CC2)Oc2ccc(NC(=O)Cn3cnnn3)cc2CC1=O	7.7	-7.0	0.1	0.7
CCN1C(=O)C(C)S/C1=N\S(=O)(=O)c1ccc(Cl)s1 (stereo not given)	135.9*	-0.9	/	/
Cc1noc(C)c1S(=O)(=O)Nc1ccc2c(c1)C(=O)N([C@H](C)CO)C[C@H](C)[C@H](CN(C)C(=O)NC(C)C)OCCCC[C@H](C)O2	/	-8.2	0.6	3.7
C[C@H](CO)N1C[C@H](C)[C@H](CN(C)S(=O)(=O)c2ccc(F)cc2)Oc2c(NC(=O)C3CC3)cccc2C1=O	-54.4	-1.0	0.1	-5.9
C[C@H]1CN([C@@H](C)CO)C(=O)Cc2cc(NC(=O)NC3CCCCC3)ccc2O[C@@H]1CN(C)CC1CCCCC1	46.9	-3.9	-1.1	?
O=C(Nc1nnc([C@H]2C[C@H](O)[C@@H](CO)O2)s1)c1ccccc1F	-12.4	0.8	0.0	29.1*
C[C@H](CO)N1C[C@H](C)[C@@H](CN(C)C(=O)c2ccc(F)cc2)Oc2ncc(/C=C/c3ccccc3)cc2C1=O	33.7	-1.1	-0.5	-2.6
C[C@H]1CCCCO[C@@H](CN(C)S(=O)(=O)c2ccccc2)[C@@H](C)CN([C@@H](C)CO)C(=O)c2cc(NC(=O)NC3CCCCC3)ccc2O1	/	-1.3	0.0	-0.6
COC(=O)[C@]1(Cc2ccccc2)N[C@H](CN(C)C(=O)Nc2ccc(Cl)cc2)[C@@H]2C(=O)N(Cc3ccccc3)C(=O)[C@@H]21	-2.4	-0.5	0.4	21.7*
CC1=CC(=O)C(Sc2ccc(C)cc2)=CC1=O	-106.7	-1.6	5.9	94.8*
C[C@@H]1CCCCO[C@@H](CN(C)C(=O)Nc2ccc3c(c2)OCO3)[C@@H](C)CN([C@H](C)CO)C(=O)c2cc(NC(=O)c3ccccc3)ccc2O1	/	5.3	0.1	20.4*
C[C@H]1CN([C@@H](C)CO)C(=O)CCCn2cc(nn2)CO[C@H]1CN(C)C(=O)Nc1ccccc1F	1.1	-13.5	0.1	-0.3
CN(c1ccccc1C(=O)N1CCCC1)S(C)(=O)=O	99.7*	3.5	/	/
CC(C)(C)C(=O)N1CCN(c2ccc(NC(=O)c3ccc([N+](=O)[O-])o3)cc2)CC1	133.2*	-0.1	0.6	0.3
O=C(C[C@H]1CC[C@@H]2[C@H](COC[C@@H](O)CN2Cc2ccc(Cl)cc2)O1)Nc1nccs1	13.2	-6.0	-0.1	-11.6
CCN(C(=O)N(CC)c1ccccc1)c1ccccc1	-3.6	2.2	/	20.3*
COc1ccc(NC(=O)Nc2ccc3c(c2)C(=O)N([C@H](C)CO)C[C@H](C)[C@@H](CN(C)C(=O)Nc2ccc(F)cc2)O3)cc1	0.9	-23.9	-0.8	-5.3
O=C(C1=C[C@@H](c2ccc3c(c2)OCO3)C[C@@H](OCCCCO)O1)N1CCN(Cc2ccc3c(c2)OCO3)CC1	-16.2	-8.3	-0.1	-4.1
COc1ccc2c3c([nH]c2c1)[C@H](CO)N(C(=O)Nc1ccc(F)cc1)CC31CCN(C(=O)Nc2ccc3c(c2)OCO3)CC1	/	/	0.2	61.4*
C[C@H](CO)N1C[C@H](C)[C@@H](CN(C)Cc2ccc(Cl)c(Cl)c2)OCCCC[C@H](C)Oc2ccc(N(C)C)cc2C1=O	/	/	-0.9	30.2*
COc1ccc2c3c(n(C)c2c1)[C@H](CO)N(C(=O)Nc1ccccc1F)CC31CCN(C(=O)c2ccccc2F)CC1	/	/	0.3	-12.3
CC(=O)NC[C@@H]1[C@@H](c2ccc(-c3cccnc3)cc2)[C@H](CO)N1C(=O)C1CCC1	-8.5	0.1	0.0	30.8*
SMILES	Statin myotox sup	Cneo AK release	XiGFP reactiv	DENV2 CPE
CCCCNC(=S)NNC(=O)c1ccc2c(c1)OCO2	/	/	0.0	141.7*
Cc1ccc(-c2nc(NCCN(C)C)c3ccccc3n2)cc1	9.6	-0.6	0.0	6.4
CN(C)C(=O)c1cccc(-c2ccc([C@H]3[C@H]4CN(C(=O)CC5CC5)CC(=O)N4[C@H]3CO)cc2)c1	/	/	0.4	20.8*
O=C(c1cccnc1)C1Cc2ccccc2C1=O (stereo not given)	-3.7	2.2	0.0	48.8*
N/C(=N\OC(=O)c1ccccc1)c1ccccn1	-37.6	-6.7	-0.1	1.6
CCCNC(=O)N(C)C[C@H]1Oc2ncc(-c3ccc(OC)cc3)cc2C(=O)N([C@H](C)CO)C[C@H]1C	14.4	-1.9	-0.1	15.5
C[C@@H]1CCCCO[C@H](CN(C)C(=O)Nc2cccc3ccccc23)[C@H](C)CN([C@H](C)CO)C(=O)c2cc(NS(=O)(=O)c3ccc(Cl)cc3)ccc2O1	25.0	-1.9	-0.1	58.0*
O=C1c2ccccc2C(Nc2ccc(F)c(Cl)c2)N1Cc1ccco1 (stereo not given)	25.0	-0.9	-0.1	35.7*
O=C(Nc1cccc(Cl)c1N1CCOCC1)c1cc([N+](=O)[O-])ccc1N1CCOCC1	-23.3	0.0	0.0	-18.6
CC1CCN(C(=O)c2cc3nc(-c4ccccc4)cc(-c4ccccc4)n3n2)CC1	83.1*	0.2	/	/
C[C@@H]1CN([C@@H](C)CO)C(=O)Cc2cc(NS(=O)(=O)c3ccc(Cl)cc3)ccc2O[C@@H]1CN(C)C(=O)Nc1ccccc1	24.6	2.8	0.0	-1.3
CN1C(=O)c2cc(NC(=O)Cc3cccs3)ccc2OC[C@H]2O[C@H](CC(=O)N[C@H]3CCN(Cc4ccccc4)C3)CC[C@H]21	10.9	2.3	0.1	-3.1
O=C(C[C@H]1C[C@H]2c3cc(NC(=O)Cc4ccncc4)ccc3O[C@H]2[C@@H](CO)O1)NCCN1CCCCC1	-0.2	55.5	0.0	-6.2
COc1ccc(Nc2ncc(C(=O)N3CCN(c4ccc(F)cc4)CC3)c3ccccc23)cc1	156.8*	-2.7	/	/
CCN(C[C@H]1N[C@@](Cc2ccccc2)(C(=O)OC)[C@H]2C(=O)N(C)C(=O)[C@@H]12)S(=O)(=O)c1ccc(OC(F)(F)F)cc1	-27.2	1.2	0.0	83.5*
OCC[C@H]1C[C@@H](O)[C@H](O)[C@]2(Cc3ccccc3CCO2)O1	-5.9	1.4	-0.2	47.4*
COc1ccccc1OCCNC1CCCC1	160.1*	3.6	/	/
CN1C(=O)c2cc(NS(=O)(=O)c3cccc(F)c3)ccc2OC[C@H]2O[C@H](CC(=O)O)CC[C@H]21	-12.7	96.5*	0.2	-12.2
COc1ccc2c3c(n(C)c2c1)[C@H](CO)N(C(=O)C1CCCCC1)CC31CCN(C)CC1	/	/	0.3	?
Cc1cc(NC(=O)CSc2nc(CCC3CCCC3)nc3ccccc23)no1	-14.9	-1.4	/	/
